Screening results (PubChem)
Rpn11 block – blocks the human proteasome subunit Rpn11. O00487. human 26S proteasome, Ub4-pepOG fluorescence polarization; 20S core pre-blocked with epoxomicin. inhibition, % at 20 µM. hit rate 0.59% among 360,000;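 active = inhibition at 20 µM, scaled to each plate's controls, above about 33%, limit read from the data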
HNF4A DNA FP – change in binding of human HNF4 alpha to DNA; P41235; HNF4a-FITC DNA binding, fluorescence polarization, 1 h; hit rate 0.3% among 360,000; activity change, % at 10 µM; AID 1224865; in the data active = activity change above about 30%, passing the limit was not always enough
Target sequence (P41235 whole entry, looked up): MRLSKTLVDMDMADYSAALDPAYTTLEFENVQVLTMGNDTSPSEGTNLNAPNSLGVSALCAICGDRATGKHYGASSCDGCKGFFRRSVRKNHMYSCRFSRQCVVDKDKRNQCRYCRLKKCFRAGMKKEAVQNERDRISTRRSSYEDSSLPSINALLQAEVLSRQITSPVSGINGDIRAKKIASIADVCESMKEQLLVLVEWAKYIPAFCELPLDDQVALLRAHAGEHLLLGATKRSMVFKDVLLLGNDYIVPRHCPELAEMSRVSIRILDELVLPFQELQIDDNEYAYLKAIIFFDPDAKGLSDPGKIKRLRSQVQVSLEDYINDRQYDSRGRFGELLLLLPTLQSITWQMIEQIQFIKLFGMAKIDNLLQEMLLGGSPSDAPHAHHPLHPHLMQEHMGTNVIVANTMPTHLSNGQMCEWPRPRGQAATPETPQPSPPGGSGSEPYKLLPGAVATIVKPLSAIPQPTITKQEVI
TPT1 inh – blocks Candida albicans tRNA 2'-phosphotransferase; recombinant caTPT1, FP RNA substrate dephosphorylation; inhibition, % at 5 µM; hit rate 0.81% among 300,000; AID 1962;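 active = inhibition above the mean of all tested compounds plus 3 SD, set per screening campaign, cut at about 24% in these data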;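 also: plate controls were DMSO alone for no effect and ferristatin control at 100 nM for full effect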
PP1 counter – counter-screen for PP5 inhibitors: inhibitors of human PP1-alpha; AID 2235; hit rate 0.9% among 320,000; P62136; inhibition, % at 6.7 µM; purified PP1alpha, OMFP fluorescence;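 active = inhibition above the mean inhibition of all tested compounds plus 3 SD, computed separately for each screening campaign, cut at about 15% in these data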
NadD inh – inhibitors of Staphylococcus aureus NadD; purified NadD enzyme, colorimetric absorbance read-out; inhibition, % at 20 µM; hit rate 0.78% among 360,000; AID 602399; in the data active = inhibition above about 26%
CSN deneddyl inh – CSN deneddylation inhibition. Q92905. Purified CSN, SCF-Nedd8-OG deneddylation, fluorescence polarization. inhibition, % at 12.5 µM. hit rate 0.38% among 360,000;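 active = pattern-corrected inhibition above about 35%, with an unprinted fluorescence ratio check between 0.5 and 1.5, limit read from the data, passing the limit was not always enough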;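 also: 0% = enzyme with substrate and 100% = substrate without enzyme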
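Test system: Human Csn5 produced in HEK293T cells | Compound: 12.5 µM single point | Times: 90 min, room temperature | Signal: Fluorescence polarization readout | Read-out basis: % inhibition of substrate cleavage by Csn5 | Controls: no-enzyme wells high, enzyme-with-substrate wells low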
CSN deneddyl val – Csn5 (human) deneddylation inhibition, single-concentration validation. shares compounds with CSN deneddyl inh. Csn5 deneddylation of SCF-Nedd8OG, fluorescence polarization, 90 min. inhibition, % at 16.6 µM. hit rate 62% among 540. AID 720654; in the data active = inhibition above about 50%;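 also: 0% = DMSO with enzyme and 100% = no enzyme wells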
MMP-2 counter – counter-screen for CSN deneddylation inhibitors: human MMP-2 inhibition | recombinant MMP-2, FRET substrate fluorescence, 60 min | hit rate 33% among 540 | shares compounds with CSN deneddyl inh | AID 720655 | inhibition, % at 16.6 µM;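 active = corrected plate-normalized z-score of 5 or more, or -5 or less, or inhibition of 15% or more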;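 also: plate controls were DMSO wells with enzyme for no effect and buffer wells lacking MMP-2 for full effect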
Thrombin cntr – blocks bovine thrombin in a CSN deneddylation counter-screen; inhibition, % at 16.6 µM; AID 720656; hit rate 49% among 540; shares compounds with CSN deneddyl inh; bovine thrombin cleavage of Ub4-pepOG, fluorescence polarization;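 active = inhibition at or above a set limit, with a fluorescence interference ratio between 0.5 and a set maximum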
Numbers without * were called inactive; / = no result shown; + = active, no number. Most compounds without a hit are left out; they make up all but 2.7% or so of the library.

SMILES	Rpn11 block	HNF4A DNA FP	TPT1 inh	PP1 counter	NadD inh	CSN deneddyl inh	CSN deneddyl val	MMP-2 counter	Thrombin cntr
Cc1c(CCC(=O)O)c(=O)oc2c(C)c3occ(-c4ccc(Br)cc4)c3cc12	12	-2	/	/	19	39*	26	30*	-5
O=C(O)CSc1cc(C(=O)c2ccccc2O)cn2c(=O)c3c4c(sc3nc12)CCCC4	-12	-31	/	/	18	43*	31	42*	-21
Cc1ccc(/C=C2\SC(=S)N(CC3CCCO3)C2=O)o1 (centres undefined)	/	16	24	3	4	74*	103*	33*	34*
O=C1/C(=C/c2cccs2)CCC/C1=C\c1cccs1	7	12	11	4	6	43*	92*	-4	5
CCOC(=O)C1=C(C)N=c2s/c(=C\c3ccc(C(=O)O)cc3)c(=O)n2C1c1ccc(OC)cc1OC (centres undefined)	6	1	1	1	10	7	/	/	/
COc1cccc2c1C(=O)c1c(O)c3c(c(O)c1C2=O)C[C@@](O)(C(=O)CO)C[C@@H]3O[C@H]1C[C@H](N)[C@H](O)[C@H](C)O1	-60	-49	-171	-3	19	-74	/	/	/
CC1(C)CC(NC(=O)C2CCN(S(=O)(=O)c3ccc(F)cc3)CC2)CC(C)(C)N1	1	1	-1	-1	-18	0	/	/	/
Cc1ccc(-c2n[nH]c(=S)n2/N=C/c2sccc2C)cc1	8	2	-5	14	4	-2	/	/	/
Cc1ccc(-n2cccc2/C=C2\C(=N)N3N=C(c4ccco4)SC3=NC2=O)cc1	/	-4	10	9	47*	61*	16	19*	-5
CCC/C(C#Cc1ccc(N(C)C)cc1)=C1/c2ccccc2C(=O)N1c1ccccc1	/	95	/	/	1	53*	+	-59*	-74
Cc1cc(=O)[nH]c(N/N=C/c2c(C)nn(-c3ccccc3)c2Cl)n1	-2	-2	0	-3	-1	3	/	/	/
O=C1N(Cc2cccc(Cl)c2)C[C@@H]2C[C@@H](c3cccc4ncccc34)N3CCC[C@@]123	-1	0	0	7	0	-3	/	/	/
C[N+](C)(C)CC(=O)N/N=C/c1c2ccccc2cc2ccccc12	-4	-8	-2	-3	-3	-1	/	/	/
N=C1/C(=C\c2ccc(SCc3ccco3)o2)C(=O)N=C2SC=NN12	12	17	10	5	6	105*	60*	3	26*
O=C1C(=O)c2cccnc2-c2ncccc21	12	0	/	/	40*	59*	5	-1	-32
CCCCNC1=CC(=O)C(=O)c2ccccc21	4	-3	-2	1	2	48*	87*	4	0
COc1ccc(OC)c(-n2c(C)cc(C=O)c2C)c1	-7	0	3	-1	-4	1	/	/	/
O=C(CCCCn1c(=O)[nH]c2ccsc2c1=O)NCc1ccc2c(c1)OCO2	3	-6	2	2	-2	-6	/	/	/
Nc1cc(=O)[nH]c(=O)n1Cc1ccccc1	-9	1	0	-3	-5	0	/	/	/
Cc1cc2c(SCC(=O)Nc3cccc(O)c3)ncnc2s1	36	-20	/	/	7	36*	85*	13	1
Cc1ccc2nc(Cl)cc(=O)n2c1	-1	2	/	/	-6	-6	/	/	/
CCOC(=O)c1cc(C)n(CCc2ccccc2)c1C	-4	-3	-4	2	-1	1	/	/	/
Cn1nc(-c2ccccn2)nc2c(=O)n(C)c(=O)nc1-2	23	153*	-5	41*	-3	57*	28	-4	-27
C=CCOC(=O)C(=O)/C=C/c1csc2ccccc12	10	6	2	9	22	4	/	/	/
Cc1ccccc1OCC(=O)Nc1ccccc1NC(=O)c1ccco1	2	1	-1	-5	-1	1	/	/	/
SMILES	Rpn11 block	HNF4A DNA FP	TPT1 inh	PP1 counter	NadD inh	CSN deneddyl inh	CSN deneddyl val	MMP-2 counter	Thrombin cntr
N#CC(C#N)=C(N)/C(C#N)=C/c1cc(O)c(O)c(O)c1	/	28	22	3	3	122*	11	9	57*
Cc1ccc(C)c(S(=O)(=O)Nc2ccc3oc(C)c(C(=O)O)c3c2)c1	-6	-31	-2	-2	5	40*	53	12	7
CCOC(=O)[C@]12CCCC=C1N(CCc1ccc(OC)c(OC)c1)C(=O)[C@H](CC(=O)N1CCN(C(=O)C3CC3)CC1)C2	/	1	/	/	/	2	/	/	/
CCCc1ccc(O)c(N=Cc2cc(Br)cc(OCC)c2O)c1	24	11	6	0	12	38*	89*	-5	46*
NC1=NC(=O)/C(=C\c2ccco2)S1	-11	-21	-2	0	2	36*	70*	17*	-6
O=C(N1CCCCC1)N1CCN(S(=O)(=O)c2ccccc2)CC1	-1	-1	-5	-1	5	2	/	/	/
O=C(O)CCn1cc(/C=C2/NC(=S)N(c3ccccc3)C2=O)c(-c2ccccc2)n1	-5	3	1	0	-6	-15	/	/	/
Cc1cccc(C(=O)Nc2ccc(C(=O)N/N=C/c3cccnc3)cc2)c1	6	-3	-1	-2	-4	-2	/	/	/
O=c1[nH]c(Nc2ccc(F)cc2)cc2ccccc12	12	1	21	1	-1	35*	73*	9	-34
O=C(O)c1ccc(-n2cccc2/C=C2/SC(=O)N(CC(=O)N3CCCC3)C2=O)cc1	17	-55	4	5	-8	43*	/	31*	11
CC1=C(C(=O)OC(C)C)C(c2ccc(Cl)cc2)n2c(s/c(=C\c3ccc(OCC(=O)O)cc3)c2=O)=N1 (centres undefined)	/	-18	/	/	18	84*	-2	-1	12
CCCc1nc2c(=O)n(C)c(=O)nc-2n(C)n1	10	157*	/	/	-1	76*	-10	5	-28
CCn1c2ccccc2c2cc(NC(=O)COC(=O)c3ccccc3F)ccc21	2	0	2	-2	-2	6	/	/	/
C=CCn1c(O)c(N=Nc2ccccc2O)c2ccccc21	/	84*	/	7	-7	47*	+	-6	33*
